Experimental data: ChEMBL document CHEMBL3856289, “Discovery of ONO-7300243 from a Novel Class of Lysophosphatidic Acid Receptor 1 Antagonists: From Hit to Lead” (ACS Med Chem Lett, 2016)
Values after ≈ are worked out from the molar mass of the structure shown. Active and inactive are the calls of the source. The calls are words filed in the database; no cut-off is given here.

Key:
[1] = target: T1, Lysophosphatidic acid receptor 1 (Homo sapiens, UniProt Q92633); test: Antagonist activity at human LPA1 receptor expressed in CHO cells assessed as reduction in LPA-induced intracellular Ca2+ concentration at 1 uM pretreated with compound followed by LPA addition by fluorescence assay; type: functional, cell-based
T1 sequence (Q92633 whole entry): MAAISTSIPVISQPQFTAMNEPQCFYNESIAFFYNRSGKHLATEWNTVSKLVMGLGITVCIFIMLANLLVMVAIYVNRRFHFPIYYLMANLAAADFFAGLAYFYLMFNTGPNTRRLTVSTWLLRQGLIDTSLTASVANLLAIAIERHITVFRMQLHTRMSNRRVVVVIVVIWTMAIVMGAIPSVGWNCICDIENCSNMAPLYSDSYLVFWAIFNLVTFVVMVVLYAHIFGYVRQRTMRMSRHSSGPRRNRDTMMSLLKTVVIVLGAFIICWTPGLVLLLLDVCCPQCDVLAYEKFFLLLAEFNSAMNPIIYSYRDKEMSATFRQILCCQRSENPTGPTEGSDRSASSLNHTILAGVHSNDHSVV

[2] = target: T1, Lysophosphatidic acid receptor 1; test: Antagonist activity at human LPA1 receptor expressed in CHO cells assessed as reduction in LPA-induced intracellular Ca2+ concentration pretreated with compound followed by LPA addition by fluorescence assay; type: functional, cell-based
Procedure, shortened: (§1)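 IC50s came from nonlinear regression of 5-point concentration–response curves, reported with 95% confidence intervals.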

[3] = system: Rattus norvegicus; test: Reduction in intraurethral pressure in conscious rat at 1 mg/kg, po measured after 60 mins; type: functional, organism-based; conditions: 30 mg/kg, in the assay text read “30 mg/kg” for “1 mg/kg”
Procedure, shortened: (§2)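 Conscious rats were dosed orally at 0 min with no LPA stimulation. Intraurethral pressure and mean blood pressure were recorded continuously for 60 min and averaged over 10-min intervals. Comparison was against vehicle.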

[4] = system: Rattus norvegicus; test: In vivo antagonist activity at LPA1 receptor in conscious rat assessed as decrease in intraurethral pressure at 30 mg/kg, po; type: functional, organism-based; procedure, shortened: as §2
[5] = system: Rattus norvegicus; test: Inhibition of LPA-induced increase of intraurethral pressure in anesthetized rat at 3 mg/kg, id administered at 0 mins followed by LPA challenge at 0, 5, 15, 30 and 60 mins; type: functional; conditions: Urethra
Procedure, shortened: (§3)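 Anesthetized rats received compound in 0.5% methylcellulose intraduodenally at 0 min. LPA (300 μg/kg) was given i.v. before dosing and at 5, 15, 30 and 60 min. The read-out is the maximal inhibition rate of the LPA-evoked intraurethral pressure rise.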

[6] = target: Lysophosphatidic acid receptor 2 (Homo sapiens, UniProt Q9HBW0); test: Inhibition of LPA2 (unknown origin); procedure, shortened: as §1
Sequence of Lysophosphatidic acid receptor 2 (Q9HBW0 whole entry): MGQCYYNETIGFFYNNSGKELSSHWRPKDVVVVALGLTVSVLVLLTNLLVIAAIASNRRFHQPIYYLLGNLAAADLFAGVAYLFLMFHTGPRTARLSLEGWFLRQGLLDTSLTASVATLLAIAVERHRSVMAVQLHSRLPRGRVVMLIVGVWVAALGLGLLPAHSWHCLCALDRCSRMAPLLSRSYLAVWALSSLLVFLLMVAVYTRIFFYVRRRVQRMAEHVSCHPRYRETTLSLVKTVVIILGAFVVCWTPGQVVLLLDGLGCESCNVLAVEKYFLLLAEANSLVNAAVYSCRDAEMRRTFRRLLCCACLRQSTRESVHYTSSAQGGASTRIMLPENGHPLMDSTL

[7] = Total clearance in rat at 3 mg/kg, iv; type: ADME, organism-based; conditions: in vivo
[8] = system: Rattus norvegicus; test: Inhibition of LPA-induced increase of intraurethral pressure in rat at 30 mg/kg, po administered 60 mins prior to LPA addition; type: functional, organism-based; conditions: Urethra
Procedure, shortened: (§4)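 Conscious rats were dosed orally. After 60 min, LPA (300 μg/kg) was injected i.v. and intraurethral pressure was recorded under short-term anesthesia. ID50 was taken from the dose–response.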

[9] = Half life in human liver microsomes at 0.5 mg/ml; type: ADME
Procedure, shortened: (§5)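 Liver microsomes were used at 0.5 mg/mL with NADPH. Half-life is reported in min.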

[10] = system: Rattus norvegicus; test: Inhibition of LPA-induced increase of intraurethral pressure in anesthetized rat at 10 mg/kg, id administered at 0 mins followed by LPA challenge at 0, 5, 15, 30 and 60 mins; type: functional; conditions: Urethra; procedure, shortened: as §3
[11] = Half life in rat at 3 mg/kg, iv; type: ADME, organism-based; conditions: in vivo
[12] = target: T2, Lysophosphatidic acid receptor 3 (Homo sapiens, UniProt Q9UBY5); test: Inhibition of LPA3 (unknown origin); procedure, shortened: as §1
T2 sequence (Q9UBY5 whole entry): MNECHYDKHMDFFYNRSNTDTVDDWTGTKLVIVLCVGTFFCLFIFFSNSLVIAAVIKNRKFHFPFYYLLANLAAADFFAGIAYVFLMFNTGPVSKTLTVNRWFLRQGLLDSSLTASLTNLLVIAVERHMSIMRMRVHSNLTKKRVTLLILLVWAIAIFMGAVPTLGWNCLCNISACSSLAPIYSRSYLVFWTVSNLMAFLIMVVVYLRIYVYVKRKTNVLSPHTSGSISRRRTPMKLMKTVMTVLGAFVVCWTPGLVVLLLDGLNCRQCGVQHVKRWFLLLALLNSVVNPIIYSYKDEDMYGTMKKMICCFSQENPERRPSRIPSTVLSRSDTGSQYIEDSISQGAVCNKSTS

[13] = system: Rattus norvegicus; test: Inhibition of LPA-induced increase of intraurethral pressure in rat at 10 mg/kg, po administered 60 mins prior to LPA addition; type: functional, organism-based; conditions: Urethra; procedure, shortened: as §4
[14] = Apparent permeability in human Caco2 cells; type: ADME, cell-based; conditions: Caco-2
[15] = Half life in rat liver microsomes at 0.5 mg/ml; type: ADME; procedure, shortened: as §5
[16] = system: Rattus norvegicus; test: Toxicity in conscious rat assessed as reduction in mean blood pressure at 30 mg/kg, po; type: organism-based; conditions: in vivo; procedure, shortened: as §2
[17] = Solubility of the compound in buffer at pH 6.8; type: physicochemical
[18] = system: Rattus norvegicus; test: Inhibition of LPA-induced increase of intraurethral pressure in po dosed rat administered 60 mins prior to LPA addition; type: functional; conditions: Urethra; procedure, shortened: as §4
[19] = system: Rattus norvegicus; test: Toxicity in conscious rat assessed as reduction in mean blood pressure at 1 mg/kg, po measured after 60 mins; type: organism-based; conditions: in vivo, 1 h; procedure, shortened: as §2

COc1cc(OC)cc(C(=O)N(CCCc2ccccc2)Cc2ccc(Oc3ccc(C(=O)O)cc3)cc2)c1
inhibition [1]: 44%

COc1cc(C(=O)N(CCCCc2ccccc2)Cc2ccc(OCC(=O)O)cc2)cc(OC)c1C
IC50 [2]: 6600 nM

COc1cccc(C(=O)N(CCCc2ccccc2)Cc2ccc(-c3ccccc3C(=O)O)cc2)c1
IC50 [2]: 1300 nM

COc1cc(C(=O)N(CCCc2ccccc2)Cc2ccc(Oc3cc(C)ccc3C(=O)O)cc2)cc(OC)c1C
IC50 [2]: 15 nM

COc1cc(C(=O)N(CCCc2ccccc2)Cc2ccc(CC(=O)O)cc2)cc(OC)c1C
IC50 [2]: 160 nM
Activity [3]: Active
inhibition [4]: Active
inhibition in vivo at 3 mg/kg [5]: 62%
IC50 [6]: 8600 nM
clearance [7]: 15.9 mL/min/kg
inhibition [8]: Active
half-life [9]: 28 min
inhibition in vivo at 10 mg/kg [10]: 88%
half-life [11]: 18 min
IC50 [12]: > 10000 nM
inhibition [13]: Active
Papp [14]: 15.9 ×10⁻⁶ cm/s
half-life [15]: 29 min
Activity [16]: Non-Toxic
solubility [17]: 73 µM (≈ 33.7 µg/mL)
inhibition [18]: Dose-dependent effect
ED50 ([18]; read-out: ID50 (the source's name)): 11.6 mg/kg

O=C(O)c1ccccc1-c1ccc(CN(CCCc2ccccc2)C(=O)c2ccccc2)cc1
IC50 [2]: 12100 nM

COc1cc(C(=O)N(CCCc2ccccc2)Cc2ccc(Oc3ccc(Cl)cc3C(=O)O)cc2)cc(OC)c1C
IC50 [2]: 3.5 nM
IC50 [6]: 790 nM
half-life [9]: < 15 min
inhibition in vivo at 10 mg/kg [10]: 53%
IC50 [12]: > 10000 nM
half-life [15]: < 15 min
solubility [17]: 69 µM (≈ 39.6 µg/mL)

COc1cc(C(=O)N(CCCc2ccccc2)Cc2ccc(Oc3ccccc3C(=O)O)cc2)cc(OC)c1C
IC50 [2]: 71 nM

COc1cc(C(=O)N(CCCc2cccc(F)c2)Cc2ccc(CC(=O)O)cc2)cc(OC)c1C
IC50 [2]: 190 nM

COc1cc(C(=O)N(CCCc2ccccc2F)Cc2ccc(CC(=O)O)cc2)cc(OC)c1C
IC50 [2]: 220 nM

COc1cc(C(=O)N(CCCc2ccccc2)Cc2ccc(C(=O)O)cc2)cc(OC)c1C
IC50 [2]: > 1000 nM

COc1cc(OC)cc(C(=O)N(CCCc2ccccc2)Cc2ccc(Oc3cccc(C(=O)O)c3)cc2)c1
IC50 [2]: 140 nM

COc1cc(C(=O)N(CCCc2ccccc2)Cc2ccc(-c3ccccc3C(=O)O)cc2)cc(OC)c1OC
IC50 [2]: 390 nM

O=C(O)c1ccccc1-c1ccc(CN(CCCc2ccccc2)C(=O)c2cccc(F)c2)cc1
IC50 [2]: 5500 nM

COc1cc(C(=O)N(CCCc2ccccc2)Cc2ccc(Oc3ccccc3C(=O)O)cc2)cc(OC)c1OC
IC50 [2]: 130 nM

COc1cc(OC)cc(C(=O)N(CCCc2ccccc2)Cc2ccc(-c3ccccc3CC(=O)O)cc2)c1
IC50 [2]: 210 nM

COc1cc(C(=O)N(CCCc2ccccc2)Cc2ccc(Oc3ccc(C)cc3C(=O)O)cc2)cc(OC)c1C
IC50 [2]: 42 nM

COc1cc(C(=O)N(CCc2ccccc2)Cc2ccc(OCC(=O)O)cc2)cc(OC)c1C
IC50 [2]: > 10000 nM

COc1cc(OC)cc(C(=O)N(CCCc2ccccc2)Cc2ccc(-c3ccccc3CCC(=O)O)cc2)c1
IC50 [2]: 230 nM

COc1cc(C(=O)N(CCCc2ccccc2)Cc2ccc(OCC(=O)O)cc2)cc(OC)c1C
IC50 [2]: 100 nM
IC50 [6]: 23000 nM
half-life [9]: 22 min
inhibition in vivo at 10 mg/kg [10]: 44%
IC50 [12]: > 10000 nM
Papp [14]: 3.2 ×10⁻⁶ cm/s
half-life [15]: 24 min
solubility [17]: 84 µM (≈ 40.1 µg/mL)

COc1ccc(C(=O)N(CCCc2ccccc2)Cc2ccc(-c3ccccc3C(=O)O)cc2)cc1
IC50 [2]: 4400 nM

COc1cc(C(=O)N(CCCc2ccccc2)Cc2ccc(Oc3cccc(C)c3C(=O)O)cc2)cc(OC)c1C
IC50 [2]: 100 nM

COc1cc(C(=O)N(CCCOc2cccc(C(=O)O)c2)CCCc2ccccc2)cc(OC)c1C
IC50 [2]: 680 nM

Cc1cc(C)cc(C(=O)N(CCCc2ccccc2)Cc2ccc(-c3ccccc3C(=O)O)cc2)c1
IC50 [2]: 260 nM

COc1cc(OC)cc(C(=O)N(CCCc2ccccc2)Cc2ccc(Oc3ccccc3C(=O)O)cc2)c1
IC50 [2]: 89 nM

CCOc1ccccc1OCCN[C@H](C)Cc1ccc(OC)c(S(N)(=O)=O)c1 [TAMSULOSIN]
Activity [3]: Active
Activity [19]: Toxic

COc1cc(C(=O)N(CCCc2ccc(F)cc2)Cc2ccc(CC(=O)O)cc2)cc(OC)c1C
IC50 [2]: > 1000 nM

COc1ccc(C(=O)N(CCCc2ccccc2)Cc2ccc(-c3ccccc3C(=O)O)cc2)cc1OC
IC50 [2]: 3700 nM

COc1cc(OC)cc(C(=O)N(CCCc2ccccc2)Cc2ccc(-c3ccccc3C(=O)O)cc2)c1
IC50 [2]: 260 nM

COc1cc(C(=O)N(CCCc2ccccc2)Cc2ccc(Oc3cc(Cl)ccc3C(=O)O)cc2)cc(OC)c1C
IC50 [2]: 5.9 nM

COc1cc(C(=O)N(C/C=C/c2ccccc2)Cc2ccc(CC(=O)O)cc2)cc(OC)c1C
IC50 [2]: > 1000 nM

Cc1cccc(C(=O)N(CCCc2ccccc2)Cc2ccc(-c3ccccc3C(=O)O)cc2)c1
IC50 [2]: 1700 nM

COc1cc(C(=O)N(CCCc2ccccc2)Cc2ccc(Oc3c(C)cccc3C(=O)O)cc2)cc(OC)c1C
IC50 [2]: 140 nM

COc1ccccc1C(=O)N(CCCc1ccccc1)Cc1ccc(-c2ccccc2C(=O)O)cc1
IC50 [2]: 3300 nM
